Reference: article PMC9177108 (The Oncologist, 2022)

Experiments:
[1] = system: patients with recurrent and metastatic nasopharyngeal carcinoma (RM-NPC); experiment: Safety and tolerability; format: in vivo, human
Summary of the method: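 Safety was the primary endpoint, assessed separately in two randomised arms of pretreated RM-NPC patients given test compound 10 mg orally: daily on a 4-week cycle, or 3 weeks on/1 week off. Adverse events were graded by CTCAE version 4.03. The safety set comprised patients who took at least one dose. TEAEs and TRAEs, including those leading to dose reduction, interruption or discontinuation, were tabulated per arm.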

[2] = system: patients with recurrent and metastatic nasopharyngeal carcinoma (RM-NPC); experiment: Antitumor efficacy; format: in vivo, human; conditions: for time to response: radiologic assessment every 8 weeks
Summary of the method: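 Patients with pretreated RM-NPC were randomised to two arms, each evaluated separately (10 per arm). Both arms took test compound 10 mg orally daily: intermittent arm 3 weeks on/1 week off, continuous arm daily on a 4-week cycle. The investigator assessed response by RECIST 1.1. ORR was CR or PR as best overall response. DCR was confirmed CR, confirmed PR or SD lasting ≥4 weeks from randomisation.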

[3] = continuous arm (10 mg p.o. daily, 4-week cycle), n = 10
[4] = intermittent arm (10 mg p.o., 3 weeks on/1 week off), n = 10
[5] = intermittent arm, n = 10, listed as lucitanib

CNC(=O)c1cccc2cc(Oc3ccnc4cc(OCC5(N)CC5)c(OC)cc34)ccc12 [Lucitanib]
patients with at least one TEAE ([1]; all patients, both arms): All patients
serious TRAEs ([1]; all patients, both arms): No patients experienced serious TRAEs
patients with Grade ≥3 related TEAEs ([1]; all patients, both arms (7/20)): 35%
TRAE: Hypothyroidism ([1]; continuous arm): 60%
grade ≥3 TRAE: decreased platelet count ([1]; continuous arm): 10%
grade ≥3 TRAE: hypertension ([1]; continuous arm): 30%
grade ≥3 TRAE: increased AST ([1]; continuous arm): 10%
grade ≥3 TRAE: proteinuria ([1]; continuous arm): 20%
patients with at least one treatment-related AE (TRAE) ([1]; continuous arm): One hundred
patients with Grade ≥3 related TEAEs ([1]; continuous arm (5/10)): 50%
patients with Grade ≥3 related TRAEs ([1]; continuous arm (5/10)): 50%
Drug-related AE: Cough ([1]; continuous arm, n = 10): 2 (20.0) n (%)
Drug-related AE: Diarrhea ([1]; continuous arm, n = 10): 3 (30.0) n (%)
Drug-related AE: Epistaxis ([1]; continuous arm, n = 10): 5 (50.0) n (%)
Drug-related AE: Free thyroxine decreased ([1]; continuous arm, n = 10): 3 (30.0) n (%)
Drug-related AE: Hypertension ([1]; continuous arm, n = 10): 10 (100.0) n (%)
Drug-related AE: Hypochloremia ([1]; continuous arm, n = 10): 3 (30.0) n (%)
Drug-related AE: Platelet count decreased ([1]; continuous arm, n = 10): 3 (30.0) n (%)
Drug-related AE: Proteinuria ([1]; continuous arm, n = 10): 10 (100.0) n (%)
Drug-related AE: Skin rash ([1]; continuous arm, n = 10): 3 (30.0) n (%)
Drug-related AE: TSH increased ([1]; continuous arm, n = 10): 3 (30.0) n (%)
Drug-related adverse events: All ([1]; continuous arm, n = 10): 10 (100.0) n (%)
Grade ≥3 TEAE ([1]; continuous arm, n = 10): 5 (50) n (%)
Grade ≥3 TRAE ([1]; continuous arm, n = 10): 5 (50) n (%)
Serious TRAE ([1]; continuous arm, n = 10): 0 n (%)
TRAE lead to dose discontinuation ([1]; continuous arm, n = 10): 0 n (%)
TRAE lead to dose interruption ([1]; continuous arm, n = 10): 5 (50) n (%)
TRAE: Hypothyroidism ([1]; intermittent arm): 50%
grade ≥3 TRAE: decreased platelet count ([1]; intermittent arm): 0%
grade ≥3 TRAE: hypertension ([1]; intermittent arm): 0%
grade ≥3 TRAE: increased AST ([1]; intermittent arm): 0%
grade ≥3 TRAE: proteinuria ([1]; intermittent arm): 0%
patients with at least one treatment-related AE (TRAE) ([1]; intermittent arm): 90%
Drug-related AE: AST increased ([1]; intermittent arm, n = 10): 0 n (%)
Drug-related AE: Backache ([1]; intermittent arm, n = 10): 0 n (%)
Drug-related AE: Cough ([1]; intermittent arm, n = 10): 3 (30.0) n (%)
Drug-related AE: Diarrhea ([1]; intermittent arm, n = 10): 0 n (%)
Drug-related AE: Free thyroxine decreased ([1]; intermittent arm, n = 10): 1 (10.0) n (%)
Drug-related AE: Hypochloremia ([1]; intermittent arm, n = 10): 1 (10.0) n (%)
Drug-related AE: Hypothyroidism ([1]; intermittent arm, n = 10): 5 (50.0) n (%)
Drug-related AE: Platelet count decreased ([1]; intermittent arm, n = 10): 1 (10.0) n (%)
Drug-related AE: Proteinuria ([1]; intermittent arm, n = 10): 5 (50.0) n (%)
Drug-related AE: Serum creatinine (Scr) increased ([1]; intermittent arm, n = 10): 1 (10.0) n (%)
Drug-related AE: Skin rash ([1]; intermittent arm, n = 10): 0 n (%)
Drug-related AE: TSH increased ([1]; intermittent arm, n = 10): 1 (10.0) n (%)
Drug-related AE: Weight loss ([1]; intermittent arm, n = 10): 0 n (%)
Grade ≥3 TEAE ([1]; intermittent arm, n = 10): 2 (20) n (%)
Grade ≥3 TRAE ([1]; intermittent arm, n = 10): 0 n (%)
Serious TRAE ([1]; intermittent arm, n = 10): 0 n (%)
TRAE lead to dose discontinuation ([1]; intermittent arm, n = 10): 1 (10) n (%)
TRAE lead to dose interruption ([1]; intermittent arm, n = 10): 2 (20) n (%)
TRAE lead to dose reduction ([1]; intermittent arm, n = 10): 0 n (%)
duration of response ([2]; all three responders, both arms): more than 1 year
time to response ([2]; all three responders): observed by the first evaluation
time to response ([2]; all three responders, listed as lucitanib): at the first evaluation
Best response PR [2, 3]: n = 2 (20%) n (%)
Response assessment CR [2, 3]: n = 0 (0%) n (%)
Best response PR ([2]; continuous arm (10 mg p.o. daily, 4-week cycle), n = 10, listed as lucitanib): 2 (20) n (%)
Best response PD ([2]; continuous arm, n = 10): 1 (10) n (%)
Best response SD ([2]; continuous arm, n = 10): 7 (70) n (%)
DCR ([2]; continuous arm, n = 10): 90%
ORR ([2]; continuous arm, n = 10): 20%
Response assessment OTHER ([2]; continuous arm, n = 10): n = 0 (0%) n (%)
median PFS ([2]; continuous arm, n = 10, 90% CI 3.5 to NE): 3.73 months
Best response PR [2, 4]: 1 (10) n (%)
Response assessment CR [2, 4]: n = 0 (0%) n (%)
Best response SD ([2]; intermittent arm, n = 10): n = 5 (50%) n (%)
median PFS ([2]; intermittent arm, n = 10, 90% CI 1.74 to 7.36): 3.68 months
Best response PD [2, 5]: 3 (30) n (%)
Best response SD [2, 5]: 5 (50) n (%)
DCR [2, 5]: 60%
